# In ChEMBL document CHEMBL1156772, “Synthesis, affinity profile and functional activity of potent chiral muscarinic antagonists with a pyrrolidinylfuran structure” (J Med Chem, 2010):
# Experiments:
# [1] = target: T1, Muscarinic acetylcholine receptor M2 (Homo sapiens, UniProt P08172); assay: Displacement of [3H]NMS from human cloned muscarinic M2 receptor expressed in CHO cells by scintillation counting; format: cell-based
# T1 sequence (P08172 whole entry): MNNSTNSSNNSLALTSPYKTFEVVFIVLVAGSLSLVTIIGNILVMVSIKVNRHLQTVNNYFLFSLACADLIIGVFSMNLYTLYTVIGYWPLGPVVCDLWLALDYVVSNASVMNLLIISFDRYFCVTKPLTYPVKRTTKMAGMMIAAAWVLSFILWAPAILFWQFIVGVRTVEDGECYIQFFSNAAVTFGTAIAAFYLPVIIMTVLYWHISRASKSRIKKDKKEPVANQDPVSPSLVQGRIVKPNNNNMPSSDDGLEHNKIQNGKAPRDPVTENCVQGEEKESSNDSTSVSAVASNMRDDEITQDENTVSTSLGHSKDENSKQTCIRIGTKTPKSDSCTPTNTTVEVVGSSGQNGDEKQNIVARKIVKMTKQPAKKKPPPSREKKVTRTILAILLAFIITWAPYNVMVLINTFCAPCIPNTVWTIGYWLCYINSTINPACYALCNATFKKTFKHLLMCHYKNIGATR
# In short: (§1)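 Equilibrium radioligand binding in CHO cells expressing the human muscarinic subtype, following the authors' earlier protocol.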
# [2] = target: T2, Muscarinic acetylcholine receptor M1 (Homo sapiens, UniProt P11229); assay: Displacement of [3H]NMS from human cloned muscarinic M1 receptor expressed in CHO cells by scintillation counting; format: cell-based
# T2 sequence (P11229 whole entry): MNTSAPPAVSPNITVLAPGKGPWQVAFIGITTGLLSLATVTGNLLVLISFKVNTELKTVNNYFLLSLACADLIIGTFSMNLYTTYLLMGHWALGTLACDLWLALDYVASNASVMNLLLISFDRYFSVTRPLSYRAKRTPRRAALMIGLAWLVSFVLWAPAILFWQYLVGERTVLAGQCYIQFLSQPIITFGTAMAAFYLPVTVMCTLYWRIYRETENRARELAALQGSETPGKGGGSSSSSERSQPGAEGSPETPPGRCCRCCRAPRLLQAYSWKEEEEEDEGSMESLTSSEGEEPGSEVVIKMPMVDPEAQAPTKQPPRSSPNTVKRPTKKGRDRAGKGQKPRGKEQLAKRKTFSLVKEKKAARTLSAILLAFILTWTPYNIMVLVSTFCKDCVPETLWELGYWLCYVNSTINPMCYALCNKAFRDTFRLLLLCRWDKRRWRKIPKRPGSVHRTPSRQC
# [3] = target: Muscarinic acetylcholine receptor M3 (Cavia porcellus) (UniProt Q8VH26); assay: Antagonist activity at muscarinic M3 receptor in guinea pig ileum assessed as effect on isotonic tension after 60 mins; format: functional, tissue-based
# Chain of Muscarinic acetylcholine receptor M3 (Cavia porcellus) (Q8VH26 1-587): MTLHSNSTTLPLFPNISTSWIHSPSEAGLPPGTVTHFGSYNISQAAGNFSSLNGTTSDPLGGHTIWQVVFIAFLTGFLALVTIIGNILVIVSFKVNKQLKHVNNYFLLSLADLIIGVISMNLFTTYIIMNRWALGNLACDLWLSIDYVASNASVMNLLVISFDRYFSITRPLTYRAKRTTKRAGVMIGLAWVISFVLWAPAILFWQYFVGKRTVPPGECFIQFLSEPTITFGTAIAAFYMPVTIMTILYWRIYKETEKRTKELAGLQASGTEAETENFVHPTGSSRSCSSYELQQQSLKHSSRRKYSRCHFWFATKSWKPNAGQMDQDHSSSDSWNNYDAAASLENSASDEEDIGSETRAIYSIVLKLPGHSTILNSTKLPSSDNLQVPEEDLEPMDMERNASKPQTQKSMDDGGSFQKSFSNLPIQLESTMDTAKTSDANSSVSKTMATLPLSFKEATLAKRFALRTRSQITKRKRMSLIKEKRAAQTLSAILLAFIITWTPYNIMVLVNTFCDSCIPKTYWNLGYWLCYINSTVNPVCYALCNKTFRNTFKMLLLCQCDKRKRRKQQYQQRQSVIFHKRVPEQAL
# [4] = target: T3, Muscarinic receptor 2 (Cavia porcellus) (UniProt Q8VH27); assay: (§2) Antagonist activity at muscarinic M2 receptor in guinea pig left atrium assessed as effect on electrically-stimulated inotropic activity after 60 mins; format: functional, tissue-based; conditions: Cardiac atrium
# T3 sequence (whole entry): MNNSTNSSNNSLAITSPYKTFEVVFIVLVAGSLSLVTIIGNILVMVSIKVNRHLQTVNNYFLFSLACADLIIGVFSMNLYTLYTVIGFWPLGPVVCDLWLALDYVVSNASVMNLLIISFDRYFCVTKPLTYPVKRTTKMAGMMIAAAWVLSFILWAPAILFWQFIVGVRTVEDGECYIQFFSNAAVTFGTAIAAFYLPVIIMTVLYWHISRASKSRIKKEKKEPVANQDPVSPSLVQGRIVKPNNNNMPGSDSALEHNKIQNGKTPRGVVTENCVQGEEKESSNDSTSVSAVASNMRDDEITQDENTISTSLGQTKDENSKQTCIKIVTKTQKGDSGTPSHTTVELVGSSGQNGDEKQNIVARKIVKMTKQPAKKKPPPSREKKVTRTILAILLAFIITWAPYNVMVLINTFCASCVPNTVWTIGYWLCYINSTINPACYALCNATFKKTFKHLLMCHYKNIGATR
# [5] = target: T4, Muscarinic receptor 4 (Cavia porcellus) (UniProt Q8VH25); assay: (§3) Antagonist activity at muscarinic M4 receptor in guinea pig lung strips assessed as effect on isotonic contraction after 60 mins; format: functional
# T4 sequence (whole entry): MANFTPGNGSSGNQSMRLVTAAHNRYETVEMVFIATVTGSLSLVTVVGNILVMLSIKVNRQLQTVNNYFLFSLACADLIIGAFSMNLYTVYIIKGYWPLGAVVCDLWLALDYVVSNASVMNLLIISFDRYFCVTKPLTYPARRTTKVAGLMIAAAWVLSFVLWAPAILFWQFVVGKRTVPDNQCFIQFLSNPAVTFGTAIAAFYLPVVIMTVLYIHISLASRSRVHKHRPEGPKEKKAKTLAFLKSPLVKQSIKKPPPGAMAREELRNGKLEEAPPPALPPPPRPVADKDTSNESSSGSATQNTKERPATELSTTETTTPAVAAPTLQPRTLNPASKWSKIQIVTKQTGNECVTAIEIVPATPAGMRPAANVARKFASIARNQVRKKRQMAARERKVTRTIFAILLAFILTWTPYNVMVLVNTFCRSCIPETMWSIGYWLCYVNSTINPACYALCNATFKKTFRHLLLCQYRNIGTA
# [6] = target: T5, Muscarinic acetylcholine receptor M4 (Homo sapiens, UniProt P08173); assay: Displacement of [3H]NMS from human cloned muscarinic M4 receptor expressed in CHO cells by scintillation counting; format: cell-based
# T5 sequence (P08173 whole entry): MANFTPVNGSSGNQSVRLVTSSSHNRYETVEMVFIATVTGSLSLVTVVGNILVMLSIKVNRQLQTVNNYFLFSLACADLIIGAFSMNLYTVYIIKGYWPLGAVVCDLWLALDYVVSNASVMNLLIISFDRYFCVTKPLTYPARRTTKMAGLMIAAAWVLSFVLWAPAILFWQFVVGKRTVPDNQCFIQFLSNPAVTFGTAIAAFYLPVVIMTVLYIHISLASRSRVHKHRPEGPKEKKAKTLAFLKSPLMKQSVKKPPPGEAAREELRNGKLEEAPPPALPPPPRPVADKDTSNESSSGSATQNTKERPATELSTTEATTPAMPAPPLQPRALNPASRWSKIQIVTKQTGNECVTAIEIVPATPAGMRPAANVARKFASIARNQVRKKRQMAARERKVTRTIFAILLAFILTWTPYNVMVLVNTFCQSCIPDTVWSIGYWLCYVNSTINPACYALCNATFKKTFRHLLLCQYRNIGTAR
# [7] = target: T6, Muscarinic acetylcholine receptor M5 (Homo sapiens, UniProt P08912); assay: Displacement of [3H]NMS from human cloned muscarinic M5 receptor expressed in CHO cells by scintillation counting; format: cell-based; in short: as §1
# T6 sequence (P08912 whole entry): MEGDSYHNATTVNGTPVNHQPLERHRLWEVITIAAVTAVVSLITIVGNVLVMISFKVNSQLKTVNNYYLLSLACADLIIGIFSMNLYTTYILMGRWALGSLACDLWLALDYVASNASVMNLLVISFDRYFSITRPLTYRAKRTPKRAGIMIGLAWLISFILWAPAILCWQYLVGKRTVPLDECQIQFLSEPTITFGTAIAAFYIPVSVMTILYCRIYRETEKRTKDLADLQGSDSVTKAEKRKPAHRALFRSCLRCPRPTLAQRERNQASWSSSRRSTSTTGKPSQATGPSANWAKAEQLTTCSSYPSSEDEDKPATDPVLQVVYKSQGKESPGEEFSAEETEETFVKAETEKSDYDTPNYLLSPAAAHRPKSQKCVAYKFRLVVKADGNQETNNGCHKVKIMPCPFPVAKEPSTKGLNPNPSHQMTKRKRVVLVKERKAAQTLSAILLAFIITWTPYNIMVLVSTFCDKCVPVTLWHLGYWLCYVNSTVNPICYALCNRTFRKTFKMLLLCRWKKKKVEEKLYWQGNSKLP
# [8] = Antagonist activity at muscarinic M1 receptor in New Zealand rabbit vas deferens assessed as effect on electrically-stimulated muscle contraction after 60 mins; format: functional, Oryctolagus cuniculus
# [9] = target: Muscarinic acetylcholine receptor M3 (Homo sapiens, UniProt P20309); assay: Displacement of [3H]NMS from human cloned muscarinic M3 receptor expressed in CHO cells by scintillation counting; format: cell-based
# Chain of Muscarinic acetylcholine receptor M3 (P20309 whole entry): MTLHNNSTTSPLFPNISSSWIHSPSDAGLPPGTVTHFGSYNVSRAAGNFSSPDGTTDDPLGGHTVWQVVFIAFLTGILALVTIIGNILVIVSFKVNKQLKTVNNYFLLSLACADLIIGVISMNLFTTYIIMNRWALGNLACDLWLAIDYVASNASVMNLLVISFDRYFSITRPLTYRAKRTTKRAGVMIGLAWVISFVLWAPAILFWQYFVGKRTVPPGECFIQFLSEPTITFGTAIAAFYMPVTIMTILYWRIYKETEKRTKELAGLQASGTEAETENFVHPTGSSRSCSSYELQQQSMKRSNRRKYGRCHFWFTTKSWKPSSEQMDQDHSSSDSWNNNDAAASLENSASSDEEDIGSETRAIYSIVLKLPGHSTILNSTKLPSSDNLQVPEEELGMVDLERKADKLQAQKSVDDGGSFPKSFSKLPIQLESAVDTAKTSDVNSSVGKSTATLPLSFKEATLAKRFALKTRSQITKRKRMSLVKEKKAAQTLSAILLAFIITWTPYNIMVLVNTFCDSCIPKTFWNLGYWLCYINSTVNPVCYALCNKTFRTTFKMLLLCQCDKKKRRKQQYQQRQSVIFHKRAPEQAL
# Muscarinic receptor 2 = target: T7, Muscarinic receptor 2 (Cavia porcellus, UniProt Q8VH27); assay: as §2; format: functional, tissue-based, Cardiac atrium; conditions: read-out: pA2 (converted)
# T7 sequence (Q8VH27 whole entry): T3 sequence (whole entry)
# Muscarinic receptor 4 = target: T8, Muscarinic receptor 4 (Cavia porcellus, UniProt Q8VH25); assay: as §3; format: functional; conditions: read-out: pA2 (converted)
# T8 sequence (Q8VH25 whole entry): T4 sequence (whole entry)
SMILES,Ki [1],Ki [2],pKb [3],pKb [4],pKb [5],Ki [6],Ki [7],pKb [8],Ki [9],Kb (Muscarinic receptor 2),Kb (Muscarinic receptor 4)
CN1CCCC1c1ccc(C(O)(c2ccccc2)c2ccccc2)o1 (racemic),29.5 nM,35.5 nM,6.65,6.92,< 5,105 nM,97.7 nM,6.91,95.5 nM,–,–
CN1CCC[C@@H]1c1ccc([C@](O)(c2ccccc2)C2CCCCC2)o1,4.57 nM,1.23 nM,8.76,7.91,5.92,3.98 nM,3.31 nM,9.58,1.66 nM,–,–
CN1CCCC1c1ccc(C(c2ccccc2)c2ccccc2)o1 (centres undefined),64.6 nM,42.7 nM,6.81,6.52,5.19,158 nM,105 nM,6.64,85.1 nM,–,–
C[N+]1(C)[C@@H]2C[C@@H](OC(=O)[C@H](CO)c3ccccc3)C[C@H]1[C@@H]1O[C@@H]12 [METHSCOPOLAMINE],–,–,–,–,–,–,–,–,–,0.468 nM,6.46 nM
